Active and inactive are the calls of the source. No cut-off for these calls is given here.
Key:
Mus musculus [1] = assay: Neurotoxicity in albino Carworth Farms No.1 mouse assessed as motor impairment at 300 mg/kg, ip after 4 hrs by rotarod test; type: toxicity, organism-based; design: dose 300 mg/kg, route intraperitoneal; conditions: in vivo
In short: (§1)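 Rotorod neurotoxicity in mice at 6 r.p.m. Compound given i.p. (30, 100, 300 mg/kg) in 0.5% methylcellulose; tested at 30 min and 4 h. Impairment is inability to keep equilibrium on the rod for a given time; scored as impaired/tested.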

Rattus norvegicus [2] = assay: Anticonvulsant activity in po dosed albino Sprague-Dawley rat assessed as time needs to show peak effect for protection against maximal electroshock-induced seizure after 0.25 hrs; type: functional
In short: (§2)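 Rats dosed orally, compound in 0.5% methylcellulose. MES at 150 mA, 60 Hz, 0.2 s; scMET with pentylenetetrazole 70 mg/kg s.c. plus 30 min observation; rotorod for toxicity.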

Rattus norvegicus [3] = organism: Rattus norvegicus; assay: Inhibition of voltage-gated sodium channel in Wistar rat cerebral prefrontal coronal slices assessed as decrease of […] current-induced current amplitude at 10 uM after 5 mins by whole cell voltage clamp method (reference value: 4.2%); design: scale not given: the % may be the effect or the level left
Rattus norvegicus [4] = assay: Anticonvulsant activity in po dosed albino Sprague-Dawley rat assessed as protection against subcutaneous metrazol-induced seizure after 0.25 hrs; type: functional; in short: as §2
Mus musculus [5] = assay: Anticonvulsant activity in albino Carworth Farms No.1 mouse assessed as protection against electric-current for 3 secs-induced seizure at 75 mg/kg, ip after 0.25 hrs by 6Hz minimal clonic seizure test; type: functional, organism-based; design: dose 75 mg/kg
In short: (§3)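 6 Hz psychomotor seizure test in mice. Compound given i.p. as a suspension in 0.5% methylcellulose. Corneal stimulation at 32 mA, 0.2-ms monopolar rectangular pulses at 6 Hz for 3 s, from a constant-current device. Tests run 0.25–4 h after dosing. A mouse counted as protected if it resumed normal exploratory behaviour within 10 s; scored as protected/tested.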

Rattus norvegicus [6] = assay: Toxicity in albino Sprague-Dawley rat pilocarpine-induced status epilepticus model assessed as change in body weight in protected rat at 130 mg/kg, ip measured after 24 hrs of time from first stage 3 seizures; type: organism-based; design: dose 130 mg/kg, route intraperitoneal; conditions: in vivo
In short: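 Male albino Sprague-Dawley rats (150–180 g) received compound i.p., then a pilocarpine challenge immediately (0 min) or 30 min after treatment. The outcome was protection or no protection from seizures, scored as number protected/number tested. Average body weight change (g) ± S.E.M. was reported separately for protected and non-protected rats.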

Mus musculus [7] = assay: Neurotoxicity in albino Carworth Farms No.1 mouse assessed as motor impairment at 300 mg/kg, ip after 0.5 hrs by rotarod test; type: toxicity, organism-based; design: dose 300 mg/kg, route intraperitoneal; conditions: in vivo; in short: as §1
Mus musculus [8] = assay: Anticonvulsant activity in albino Carworth Farms No.1 mouse assessed as protection against subcutaneous metrazol-induced seizure at 300 mg/kg, ip after 0.5 hrs; type: functional, organism-based; design: dose 300 mg/kg
In short: (§4)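 Mouse scMET test. Compound given i.p. (30, 100 or 300 mg/kg) in 0.5% methylcellulose. Pentylenetetrazole 85 mg/kg (CD97) given s.c. at 0.5 or 4 h, then mice observed for 30 min. Protection is absence of clonic spasms; scored as protected/tested.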

Rattus norvegicus [9] = assay: Anticonvulsant activity in po dosed albino Sprague-Dawley rat assessed as protection against maximal electroshock-induced seizure after 0.25 hrs; type: functional; in short: as §2
Rattus norvegicus [10] = assay: Anticonvulsant activity in albino Sprague-Dawley rat assessed as protection against pilocarpine-induced status epilepticus at 65 mg/kg, ip measured after time from first stage 3 seizures; type: functional, organism-based; design: dose 65 mg/kg
In short: (§5)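 Male albino Sprague-Dawley rats, 150–180 g. Compound given i.p., then a challenge dose of pilocarpine at 0 min or at 30 min. Outcome scored as protection or no protection from seizures (protected/tested), with body weight change recorded.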

Rattus norvegicus [11] = organism: Rattus norvegicus; assay: Protective index, ratio of TD50 for albino Sprague-Dawley rat to ED50 for albino Sprague-Dawley rat by maximal electroshock-induced seizure test; type: functional
Mus musculus [12] = assay: Anticonvulsant activity in albino Carworth Farms No.1 mouse assessed as protection against maximal electroshock-induced seizure at 30 mg/kg, ip after 4 hrs; type: functional, organism-based; design: dose 30 mg/kg
In short: (§6)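 Mouse MES test with compound given i.p. (30, 100 or 300 mg/kg) in 0.5% methylcellulose; tested at 0.5 and 4 h. Corneal stimulus of 50 mA at 60 Hz for 0.2 s, electrodes primed with 0.5% butacaine in 0.9% NaCl. Protection is abolition of hindlimb tonic extension; scored as protected/tested.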

Mus musculus [13] = assay: Anticonvulsant activity in albino Carworth Farms No.1 mouse assessed as protection against subcutaneous metrazol-induced seizure at 100 mg/kg, ip after 4 hrs; type: functional, organism-based; design: dose 100 mg/kg; in short: as §4
Mus musculus [14] = assay: Anticonvulsant activity in ip dosed albino Carworth Farms No.1 mouse assessed as protection against maximal electroshock-induced seizure after 0.25 hrs; type: functional; conditions: albino Carworth Farms No.1, ip
In short: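 Mouse quantification at the time of peak effect, compound given i.p. in 0.5% methylcellulose. Groups of at least eight mice received varied doses until at least two points fell between 100 and 0% response. ED50 (MES, scMET) and TD50 (rotorod) with 95% CI by probit analysis (Finney). PI = TD50/ED50 MES.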

Mus musculus [15] = assay: Anticonvulsant activity in albino Carworth Farms No.1 mouse assessed as protection against maximal electroshock-induced seizure at 100 mg/kg, ip after 0.5 hrs; type: functional, organism-based; design: dose 100 mg/kg; in short: as §6
Mus musculus [16] = assay: Anticonvulsant activity in albino Carworth Farms No.1 mouse assessed as protection against electric-current for 3 secs-induced seizure at 75 mg/kg, ip after 4 hrs by 6Hz minimal clonic seizure test; type: functional, organism-based; design: dose 75 mg/kg; in short: as §3
[17] = Neurotoxicity in ip dosed albino Carworth Farms No.1 mouse assessed as motor impairment after 0.25 hrs by rotarod test; type: toxicity, organism-based; conditions: Carworth Farms No.1 (albino), in vivo
In short: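 Mouse quantification at the time of peak effect, compound given i.p. in 0.5% methylcellulose. Groups of at least eight mice received varied doses until at least two points fell between 100 and 0% response. PI = TD50/ED50 MES.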

Mus musculus [18] = assay: Anticonvulsant activity in albino Carworth Farms No.1 mouse assessed as protection against subcutaneous metrazol-induced seizure at 30 mg/kg, ip after 4 hrs; type: functional, organism-based; design: dose 30 mg/kg; in short: as §4
Mus musculus [19] = assay: Neurotoxicity in albino Carworth Farms No.1 mouse assessed as motor impairment at 30 mg/kg, ip after 4 hrs by rotarod test; type: toxicity, organism-based; design: dose 30 mg/kg, route intraperitoneal; conditions: in vivo; in short: as §1
[20] = Neurotoxicity in po dosed albino Sprague-Dawley rat assessed as motor impairment after 0.25 hrs by rotarod test; type: toxicity, organism-based; conditions: in vivo; in short: as §2
Mus musculus [21] = assay: Anticonvulsant activity in ip dosed albino Carworth Farms No.1 mouse assessed as time needs to show peak effect for protection against maximal electroshock-induced seizure; type: functional
Mus musculus [22] = assay: Anticonvulsant activity in albino Carworth Farms No.1 mouse assessed as protection against maximal electroshock-induced seizure at 300 mg/kg, ip after 4 hrs; type: functional, organism-based; design: dose 300 mg/kg; in short: as §6
Mus musculus [23] = assay: Anticonvulsant activity in albino Carworth Farms No.1 mouse assessed as protection against electric-current for 3 secs-induced seizure at 100 mg/kg, ip after 4 hrs by 6Hz minimal clonic seizure test; type: functional, organism-based; design: dose 100 mg/kg; in short: as §3
Mus musculus [24] = assay: Anticonvulsant activity in albino Carworth Farms No.1 mouse assessed as protection against electric-current for 3 secs-induced seizure at 75 mg/kg, ip after 2 hrs by 6Hz minimal clonic seizure test; type: functional, organism-based; design: dose 75 mg/kg; in short: as §3
Mus musculus [25] = assay: Anticonvulsant activity in albino Carworth Farms No.1 mouse assessed as protection against electric-current for 3 secs-induced seizure at 100 mg/kg, ip after 0.25 hrs by 6Hz minimal clonic seizure test; type: functional, organism-based; design: dose 100 mg/kg; in short: as §3
Rattus norvegicus [26] = assay: Anticonvulsant activity in albino Sprague-Dawley rat assessed as protection against pilocarpine-induced status epilepticus at 130 mg/kg, ip measured after time from first stage 3 seizures; type: functional, organism-based; design: dose 130 mg/kg; in short: as §5

O=C1NC(=O)[C@@H]2CCCN2[C@H]1c1ccccc1
Activity (Mus musculus [1]): Non-toxic
Time (Rattus norvegicus [2]): 0.25 h
Activity (Rattus norvegicus [3]): 5.3%
ED50 (Rattus norvegicus [4]): 114 mg/kg
Activity (Mus musculus [5]): Active
Activity (Rattus norvegicus [6]): 12.5 g
Activity (Mus musculus [7]): Non-toxic
Activity (Mus musculus [8]): inactive
ED50 (Rattus norvegicus [9]): 39.7 mg/kg
Activity (Rattus norvegicus [10]): Active
Ratio TD50/ED50 (Rattus norvegicus [11]): >12.6
Activity (Mus musculus [12]): inactive
Activity (Mus musculus [13]): inactive
ED50 (Mus musculus [14]): 69.5 mg/kg
Activity (Mus musculus [15]): Active
Activity (Mus musculus [16]): inactive
TD50 at 0.25 h [17]: 122 mg/kg
Activity (Mus musculus [18]): inactive
Activity (Mus musculus [19]): Non-toxic
TD50 at 0.25 h [20]: > 500 mg/kg
Time (Mus musculus [21]): 0.25 h
Activity (Mus musculus [22]): inactive
Activity (Mus musculus [23]): inactive
Activity (Mus musculus [24]): inactive
Activity (Mus musculus [25]): Active
Activity (Rattus norvegicus [26]): Active

From ChEMBL document CHEMBL1909525, “Synthesis and anticonvulsant activity of novel 2,6-diketopiperazine derivatives. Part 1: perhydropyrrole[1,2-a]pyrazines” (Eur J Med Chem, 2011)
